By CC50 is commonly meant the concentration giving 50% cytotoxicity. Usually IC50 stands for the concentration at which inhibition is half-maximal.

Here are results for 42 compounds from ChEMBL document CHEMBL1811908, “Design of HIV-1 integrase inhibitors targeting the catalytic domain as well as its interaction with LEDGF/p75: a scaffold hopping approach using salicylate and catechol groups” (Bioorg Med Chem, 2011).

Some results are limits rather than exact numbers.

Data set [1] can be described thus: (§1) Cytotoxicity against human NCI-H630 cells after 72 hrs by MTT assay. It is filed as cell-based. The following applies: NCI-H630 cells. Put shortly: (§2)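 H630 colon cancer cells seeded, attached overnight, then continuously exposed to compound (DMSO stocks) for 72 h. MTT added to 0.5 mg/mL final, 4 h at 37°C; supernatant removed, DMSO added, absorbance read at 570 nm. IC50 taken from plot of log concentration versus percentage of cells killed.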
In general terms: Tetrazolium dyes change colour on reduction, which living cells bring about.

The target of data set [2] is T1, Human immunodeficiency virus type 1 integrase (Human immunodeficiency virus 1, UniProt Q7ZJM1). The data set can be described thus: Inhibition of wild-type HIV1 integrase 3'-processing activity using [32P]-5'-end-labeled 5'-GTGTGGAAAATCTCTAGCAGT-3' as substrate after 1 hr.
T1 sequence (Q7ZJM1 whole entry): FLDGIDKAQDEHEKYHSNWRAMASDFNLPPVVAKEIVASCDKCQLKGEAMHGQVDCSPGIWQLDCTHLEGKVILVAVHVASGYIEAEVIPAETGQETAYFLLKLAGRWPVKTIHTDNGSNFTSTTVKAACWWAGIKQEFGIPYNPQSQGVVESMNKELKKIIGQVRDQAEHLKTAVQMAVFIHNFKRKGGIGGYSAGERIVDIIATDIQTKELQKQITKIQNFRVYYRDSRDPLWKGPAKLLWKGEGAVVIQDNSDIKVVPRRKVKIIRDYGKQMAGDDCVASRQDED
The target in data set [3] is T1, Human immunodeficiency virus type 1 integrase. The data set can be described thus: Inhibition of wild-type HIV1 integrase strand transfer activity using [32P]-5'-end-labeled 5'-GTGTGGAAAATCTCTAGCAGT-3' as substrate after 1 hr.
The subject of the next data set is NCI-H630. Described as §1. It is filed as cell-based. The note with it: nci-h630, 72 h. Put shortly: as §2
The nature of data set [4]: Inhibition of HIV1 His6-tagged integrase-LEDGF/p75 interaction after 30 mins by AlphaScreen assay. In outline: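 His6-tagged IN (300 nM final) preincubated with compound (0.1–100 μM) 30 min at 4°C in 25 mM Tris-HCl pH 7.4, 150 mM NaCl, 1 mM MgCl2, 0.01% Tween-20, 0.1% BSA; 100 nM Flag-LEDGF/p75 added, 1 h at 4°C. Ni-chelate acceptor and anti-Flag donor beads (20 μg/ml each) added, 1 h at 30°C; AlphaScreen emission read.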
For orientation: Bead proximity is the source of the signal in Alpha formats.

Take `O=C(O)c1cccc(OCc2ccccc2)c1O`: the CC50 at 72 h in data set [1] is more than 40 µM. Also, the IC50 in data set [2] and in data set [3] was more than 100 µM throughout.
For the compound `O=C(O)c1cccc(OCc2ccc(F)cc2)c1O`, the CC50 at 72 h in data set [1] is more than 40 µM. For the same compound, the IC50 in data set [2] and in data set [3] was more than 100 µM each time.
`O=C(O)c1cccc(OCc2ccc3ccccc3c2)c1O` returned a CC50 at 72 h in data set [1] of more than 40 µM. The IC50 was more than 100 µM in data set [2] and 140 µM in data set [3].
The compound `O=C(O)c1ccc(OCc2ccccc2)cc1O` displayed a CC50 at 72 h in data set [1] of more than 40 µM. Also, the IC50 in data set [2] and in data set [3] was more than 100 µM in each case.
Turning to `O=C(O)c1ccc(OCc2ccc(F)cc2)cc1O`, the CC50 at 72 h in data set [1] is more than 40 µM. Further, the IC50 in data set [2] and in data set [3] was more than 100 µM each time.
In turn, `O=C(O)c1cc(OCc2ccccc2)ccc1O` showed a CC50 at 72 h in data set [1] of more than 40 µM. The IC50 in data set [2] and in data set [3] was more than 100 µM in each case.
On to `O=C(O)c1cc(OCc2ccc(F)cc2)ccc1O`, for which, in data set [1], the CC50 at 72 h was more than 40 µM. Also, the IC50 in data set [2] and in data set [3] was more than 100 µM in each case.
With `O=C(O)c1c(O)cccc1OCc1ccc(F)cc1`, the CC50 at 72 h in data set [1] is more than 40 µM. The IC50 in data set [2] and in data set [3] was more than 100 µM throughout.
In data set [1], `O=C(O)c1c(O)cccc1OCc1ccc2ccccc2c1` registered a CC50 at 72 h of more than 40 µM. Moreover, the IC50 in data set [2] is more than 100 µM; in data set [3], 186 µM.
Turning to `O=C(NO)c1cccc(OCc2ccc(F)cc2)c1O`, the IC50 in data set [2] and in data set [3] was more than 100 µM each time.
As to `O=C(NO)c1ccc(OCc2ccc(F)cc2)cc1O`, the IC50 in data set [2] is more than 100 µM; in data set [3], 100 µM.
In the case of `O=C(NO)c1cc(OCc2ccc(F)cc2)ccc1O`, the IC50 in data set [2] is more than 100 µM; in data set [3], 85 µM.
The like results for `O=C(NO)c1c(O)cccc1OCc1ccc(F)cc1` were, in that order, more than 100 µM and 97 µM.
For the compound `O=C(NCc1ccc(F)cc1)c1cccc(OCc2ccccc2)c1O`, the CC50 at 72 h in data set [1] was more than 40 µM. In addition, the results for the IC50 in data set [2] and in data set [3] were more than 333 µM and 111 µM, respectively.
The compound `O=C(NCc1cccc2ccccc12)c1cccc(O)c1O` displayed a CC50 in the data set with NCI-H630 of 21 µM. Moreover, the concentration for half-maximal inhibition (IC50) in data set [4] was 34 µM; in data set [2] it was more than 100 µM; in data set [3], 26 µM.
Consider `O=C(NCc1ccc(F)c(F)c1)c1cccc(O)c1O`, for which, in data set [1], the CC50 at 72 h is more than 40 µM. The IC50 in data set [4] is 56 µM; in data set [2], more than 100 µM; in data set [3], 23 µM.
Regarding `O=C(NCc1ccc2[nH]ccc2c1)c1cccc(O)c1O`, the CC50 at 72 h in data set [1] was more than 40 µM. Also, the IC50 in data set [4] was 45 µM.
Take `O=C(NCCc1c[nH]c2ccccc12)c1cccc(O)c1O`: the CC50 in the data set with NCI-H630 came to 15 µM. Also, the IC50 in data set [4] was 63 µM; in data set [2], 100 µM; in data set [3], 100 µM.
In turn, `O=C(Nc1ccc2[nH]ccc2c1)c1cccc(O)c1O` gave a CC50 at 72 h in data set [1] of more than 40 µM. Besides, the IC50 in data set [4] was 88 µM; in data set [2], more than 100 µM; in data set [3] it was 58 µM.
The like results for `O=C(NCc1cccs1)c1cccc(O)c1O` were, in that order, more than 40 µM, 95 µM, 83 µM and 12 µM.
The matching figures for `O=C(NCc1ccco1)c1cccc(O)c1O`: more than 40 µM, 89 µM, 90 µM and 15 µM.
On to `O=C(NCc1ccc(-c2cccs2)cc1)c1cccc(O)c1O`, for which half-maximal cytotoxicity in the data set on NCI-H630 (CC50) was put at 15 µM. Further, the IC50 in data set [4] is more than 100 µM; in data set [2] it was more than 100 µM; in data set [3] it was 21 µM.
In data set [1], `O=C(NC1CCNCC1)c1cccc(O)c1O` came in with a CC50 at 72 h of more than 10 µM. The IC50 in data set [4], in data set [2] and in data set [3] was more than 100 µM each time.
For `O=C(NC1CCCCC1)c1cccc(O)c1O`, in data set [1], the CC50 at 72 h is more than 40 µM. For the same compound, the IC50 in data set [4], in data set [2] and in data set [3] was more than 100 µM each time.
For `O=C(NCC1CCCCC1)c1cccc(O)c1O`, the CC50 with NCI-H630 stood at 21 µM. In addition, the IC50 in data set [4] was more than 100 µM; in data set [2], more than 100 µM; in data set [3] it was 18 µM.
`CNC(=O)Cc1ccccc1CNC(=O)c1cccc(O)c1O` gave a CC50 at 72 h in data set [1] of more than 40 µM. Besides, the IC50 in data set [4] was more than 100 µM; in data set [2], more than 100 µM; in data set [3], 56 µM.
The compound `CNC(=O)c1cc(F)ccc1CNC(=O)c1cccc(O)c1O` gave a CC50 at 72 h in data set [1] of more than 40 µM. The concentration for half-maximal inhibition (IC50) in data set [4] is more than 100 µM; in data set [2], more than 100 µM; in data set [3], 100 µM.
In the data set with NCI-H630, `O=C(NCc1ccc(F)cc1)c1cc(S(=O)(=O)N2CCCCC2)cc(O)c1O` had a CC50 of 13 µM. In addition, the IC50 was 200 µM in data set [2] and 5 µM in data set [3].
In turn, `CNS(=O)(=O)c1cc(O)c(O)c(C(=O)NCc2ccc(F)cc2)c1` had a CC50 at 72 h in data set [1] of more than 40 µM. Moreover, the IC50 in data set [4] is more than 100 µM; in data set [2] it was more than 100 µM; in data set [3] it was 44 µM.
`CC(C)(C)NS(=O)(=O)c1cc(O)c(O)c(C(=O)NCc2ccc(F)cc2)c1` displayed a CC50 at 72 h in data set [1] of more than 10 µM. Further, the IC50 in data set [4] turned out to be 100 µM; in data set [2], 70 µM; in data set [3] it was 8 µM.
Turning to `O=C(NCc1ccco1)c1cc(S(=O)(=O)N2CCCCC2)cc(O)c1O`, half-maximal cytotoxicity with NCI-H630 (CC50) was put at 33 µM. The IC50 in data set [4] is more than 100 µM; in data set [2], more than 100 µM; in data set [3], 13 µM.
For `O=C(NCc1ccc(C(F)(F)F)cc1)c1cc(S(=O)(=O)N2CCCCC2)cc(O)c1O`, in the data set with NCI-H630, the CC50 was 31 µM. The IC50 in data set [4] was more than 100 µM; in data set [2], 89 µM; in data set [3], 11 µM.
Turning to `O=C(NCC1CCCCC1)c1cc(S(=O)(=O)N2CCCCC2)cc(O)c1O`, in data set [1], the CC50 at 72 h is more than 40 µM. In addition, the IC50 in data set [4] turned out to be 8 µM; in data set [2] it was 53 µM; in data set [3] it was 19 µM.
For `O=C(NCc1cccs1)c1cc(S(=O)(=O)N2CCCCC2)cc(O)c1O`, the CC50 at 72 h in data set [1] was more than 40 µM. The concentration for half-maximal inhibition (IC50) was more than 50 µM in data set [4], more than 100 µM in data set [2] and 44 µM in data set [3].
Regarding `CS(=O)(=O)Nc1cc(O)c(O)c(C(=O)NCc2ccc(F)cc2)c1`, the IC50 in data set [4] is 100 µM; in data set [2], more than 100 µM; in data set [3], 34 µM.
`CC(=O)Nc1cc(O)c(O)c(C(=O)NCc2ccc(F)cc2)c1`: the CC50 at 72 h in data set [1] was less than 10 µM. The figures for the IC50 in data set [4], in data set [2] and in data set [3] were more than 100 µM, 55 µM and 14 µM, respectively.
`N#Cc1cc(O)c(O)c(C(=O)NCc2ccc(F)cc2)c1` came in with a CC50 at 72 h in data set [1] of more than 10 µM. The results for the IC50 in data set [2] and in data set [3] were 75 µM and 22 µM, respectively.
The compound `CN(C)Cc1ccc(C(=O)NCc2ccc(F)cc2)c(O)c1O` displayed a CC50 at 72 h in data set [1] of more than 10 µM. For the same compound, the IC50 was more than 50 µM in data set [4], more than 100 µM in data set [2] and 20 µM in data set [3].
Take `CN(C)Cc1ccc(C(=O)NCc2ccco2)c(O)c1O`: the CC50 with NCI-H630 was 7 µM. The IC50 in data set [4] is more than 50 µM; in data set [2], more than 100 µM; in data set [3], 39 µM.
Compound `COc1cc(S(=O)(=O)N2CCCCC2)cc(C(=O)NCc2ccco2)c1O` registered a CC50 at 72 h in data set [1] of more than 25 µM. The IC50 is 13 µM in data set [4], more than 100 µM in data set [2] and more than 100 µM in data set [3].
On to `Nc1cccc(C(=O)NCc2ccco2)c1O`, for which the CC50 at 72 h in data set [1] is more than 25 µM. The IC50 was 51 µM in data set [4], more than 100 µM in data set [2] and more than 100 µM in data set [3].
On to `O=C(NCc1ccc(F)cc1)c1cccc(O)c1O`, for which, in data set [1], the CC50 at 72 h was more than 40 µM. For the same compound, the IC50 in data set [4] was more than 100 µM; in data set [2] it was 100 µM; in data set [3], 35 µM.
